pEC50, pIC50: −log10 of the molar value.
Tests used:
[1] = tested on: Human immunodeficiency virus 1; test: Antiviral activity against Human immunodeficiency virus 1 isolate M2 expressing protease L10I, I13V, M46I, I50V, L63P, L76V mutant infected in human MT4 cells; assay type: functional, organism-based; conditions: Human immunodeficiency virus 1, isolate M2, MT4
Method in brief: (§1)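 Cell-based antiviral assay in MT4 cells infected with a multi-PI-resistant HIV-1 mutant carrying clinically observed primary protease mutations. EC50 determined, with all assays run in quadruplicate.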

[2] = tested on: Human immunodeficiency virus 1; test: Antiviral activity against Human immunodeficiency virus 1 isolate M1 expressing protease L10I, M46I, I64V, I84V, L90M, I93L mutant infected in human MT4 cells; assay type: functional, organism-based; conditions: Human immunodeficiency virus 1, isolate M1, MT4; method in brief: as §1
[3] = tested on: Human immunodeficiency virus 1; test: Antiviral activity against Human immunodeficiency virus 1 isolate M3 expressing protease L10I, K20R, M36I, G48V, I62V, A71V, V82A, I93L mutant infected in human MT4 cells; assay type: functional, organism-based; conditions: Human immunodeficiency virus 1, isolate M3, MT4
[4] = tested on: Human immunodeficiency virus 1; test: Antiviral activity against Human immunodeficiency virus 1 3B expressing wild-type protease infected in human MT4 cells; assay type: functional, organism-based
Method in brief: (§2)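 Cell-based antiviral assay in MT4 cells infected with wild-type HIV-1 IIIB, read as EC50. Run in quadruplicate. It was also repeated in the presence of 50% human serum as an indicator of plasma protein binding.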

[5] = Cytotoxicity against human MT4 cells; assay type: cell-based
[6] = tested on: Human immunodeficiency virus 1; test: Antiviral activity against Human immunodeficiency virus 1 3B expressing wild-type protease infected in human MT4 cells in presence of 50% human serum; assay type: functional, organism-based; method in brief: as §2
[7] = tested on: Human immunodeficiency virus 1; test: Selectivity index, ratio of EC50 for Human immunodeficiency virus 1 isolate M1 expressing protease L10I, M46I, I64V, I84V, L90M, I93L mutant to EC50 for Human immunodeficiency virus 1 3B expressing wild-type protease; assay type: functional
Method in brief: (§3)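 Fold change is the EC50 against the multi-PI-resistant mutant divided by the EC50 against wild-type HIV-1 IIIB. Both EC50s come from cell-based assays in MT4 cells run in quadruplicate.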

[8] = tested on: Human immunodeficiency virus 1; test: Selectivity index, ratio of EC50 for Human immunodeficiency virus 1 isolate M3 expressing protease L10I, K20R, M36I, G48V, I62V, A71V, V82A, I93L mutant to EC50 for Human immunodeficiency virus 1 3B expressing wild-type protease; assay type: functional; method in brief: as §3
[9] = tested on: Human immunodeficiency virus 1; test: Selectivity index, ratio of EC50 for Human immunodeficiency virus 1 isolate M2 expressing protease L10I, I13V, M46I, I50V, L63P, L76V mutant to EC50 for Human immunodeficiency virus 1 3B expressing wild-type protease; assay type: functional; method in brief: as §3
[10] = Selectivity index, ratio of CC50 for human MT4 cells to EC50 for Human immunodeficiency virus 1 3B; assay type: toxicity, cell-based
Method in brief: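 Selectivity index is calculated as CC50 divided by EC50 against HIV-1 IIIB in the cell-based assay.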

[11] = Ratio of EC50 for Human immunodeficiency virus 1 3B expressing wild-type protease to IC50 for Human immunodeficiency virus 1 3B protease
Protease = Protease (Human immunodeficiency virus 1, UniProt Q9YQ12); test: Inhibition of Human immunodeficiency virus 1 3B protease
Chain of Protease (Q9YQ12 whole entry): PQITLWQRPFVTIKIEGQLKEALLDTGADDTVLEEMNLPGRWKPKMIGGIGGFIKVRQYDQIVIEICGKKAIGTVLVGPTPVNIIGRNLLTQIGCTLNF

## CC(C)CN(C[C@@H](O)[C@H](Cc1ccccc1)NC(=O)O[C@H]1CO[C@H]2OCC[C@H]21)S(=O)(=O)c1ccc(N)cc1
[1]
  pEC50: 7.29
[2]
  pEC50: 7.95
[3]
  pEC50: 8.64
[4]
  pEC50: 8.18
[5]
  CC50: > 9800 nM
[6]
  pEC50: 7.76

## CNc1nc2ccc(S(=O)(=O)N(CC(C)C)C[C@@H](O)[C@H](Cc3ccccc3)NC(=O)O[C@H]3CO[C@H]4OC[C@H](OCc5ccccc5F)[C@H]43)cc2o1
[1]
  pEC50: 8.68
[2]
  pEC50: 8.89
[7]
  Ratio EC50: 2
[8]
  Ratio EC50: 1.3
[3]
  pEC50: 9.05
[4]
  pEC50: 9.15
[9]
  Ratio EC50: 3.1
[10]
  selectivity ratio: > 2000
[5]
  CC50: > 9800 nM
[6]
  pEC50: 8.40

## CC(C)CN(C[C@@H](O)[C@H](Cc1ccccc1)NC(=O)O[C@H]1CO[C@H]2OC[C@H](O)[C@H]21)S(=O)(=O)c1ccc(N)cc1
[1]
  pEC50: 6.69
[2]
  pEC50: 6.95
[7]
  Ratio EC50: 0.1
[8]
  Ratio EC50: <0.1
[3]
  pEC50: 7.39
[11]
  Ratio: 250
[4]
  pEC50: 6.11
Protease
  pIC50: 8.54
[9]
  Ratio EC50: 0.3
[6]
  pEC50: 6.09

## CNc1nc2ccc(S(=O)(=O)N(CC(C)C)C[C@@H](O)[C@H](Cc3ccccc3)NC(=O)O[C@H]3CO[C@H]4OC[C@H](O)[C@H]43)cc2o1
[1]
  pEC50: 6.97
[2]
  pEC50: 6.90
[7]
  Ratio EC50: 0.9
[8]
  Ratio EC50: 0.8
[3]
  pEC50: 6.98
[4]
  pEC50: 6.86
[9]
  Ratio EC50: 0.8
[6]
  pEC50: 6.35

## CC(C)CN(C[C@@H](O)[C@H](Cc1ccccc1)NC(=O)O[C@H]1CO[C@H]2OC[C@H](OCc3ccccc3)[C@H]21)S(=O)(=O)c1ccc(N)cc1
[1]
  pEC50: 7.74
[2]
  pEC50: 8.33
[7]
  Ratio EC50: 3.1
[8]
  Ratio EC50: 1.1
[3]
  pEC50: 8.77
[4]
  pEC50: 8.82
Protease
  pIC50: 8.46
[9]
  Ratio EC50: 12
[10]
  selectivity ratio: > 2000
[5]
  CC50: > 9800 nM
[6]
  pEC50: 7.92

## CNc1nc2ccc(S(=O)(=O)N(CC(C)C)C[C@@H](O)[C@H](Cc3ccccc3)NC(=O)O[C@H]3CO[C@H]4OC[C@H](OCc5ccc(F)cc5)[C@H]43)cc2o1
[1]
  pEC50: 8.64
[2]
  pEC50: 8.96
[7]
  Ratio EC50: 1.8
[8]
  Ratio EC50: 1.6
[3]
  pEC50: 9.00
[4]
  pEC50: 9.22
[9]
  Ratio EC50: 3.8
[10]
  selectivity ratio: > 2000
[5]
  CC50: > 9800 nM
[6]
  pEC50: 8.40

## CNc1nc2ccc(S(=O)(=O)N(CC(C)C)C[C@@H](O)[C@H](Cc3ccccc3)NC(=O)O[C@H]3CO[C@H]4OC[C@H](OCCOC)[C@H]43)cc2o1
[1]
  pEC50: 7.97
[2]
  pEC50: 8.16
[7]
  Ratio EC50: 0.8
[8]
  Ratio EC50: 0.5
[3]
  pEC50: 8.37
[4]
  pEC50: 8.07
Protease
  pIC50: 8.82
[9]
  Ratio EC50: 1.3
[10]
  selectivity ratio: > 2000
[5]
  CC50: > 9800 nM
[6]
  pEC50: 7.62

## CNc1nc2ccc(S(=O)(=O)N(CC(C)C)C[C@@H](O)[C@H](Cc3ccccc3)NC(=O)O[C@H]3CO[C@H]4OCC[C@H]43)cc2o1
[1]
  pEC50: 8.49
[2]
  pEC50: 8.57
[7]
  Ratio EC50: 1.2
[8]
  Ratio EC50: 0.4
[3]
  pEC50: 9.05
[4]
  pEC50: 8.64
[9]
  Ratio EC50: 1.4
[10]
  selectivity ratio: > 2000
[5]
  CC50: > 9800 nM
[6]
  pEC50: 8.08

## Cc1cccc(C)c1OCC(=O)N[C@@H](Cc1ccccc1)[C@@H](O)C[C@H](Cc1ccccc1)NC(=O)[C@H](C(C)C)N1CCCNC1=O [LOPINAVIR]
[1]
  pEC50: 6.51
[2]
  pEC50: 6.94
[4]
  pEC50: 7.86
[5]
  CC50: > 9800 nM
[6]
  pEC50: 7.20

## CNc1nc2ccc(S(=O)(=O)N(CC(C)C)C[C@@H](O)[C@H](Cc3ccccc3)NC(=O)O[C@H]3CO[C@H]4OC[C@H](OCSC)[C@H]43)cc2o1
[1]
  pEC50: 8.03
[2]
  pEC50: 8.41
[7]
  Ratio EC50: 3
[8]
  Ratio EC50: 1.7
[3]
  pEC50: 8.66
[4]
  pEC50: 8.89
[9]
  Ratio EC50: 7.1
[10]
  selectivity ratio: > 2000
[5]
  CC50: > 9800 nM
[6]
  pEC50: 8.17

## COC(=O)N[C@H](C(=O)N[C@@H](Cc1ccccc1)[C@@H](O)CN(Cc1ccc(-c2ccccn2)cc1)NC(=O)[C@@H](NC(=O)OC)C(C)(C)C)C(C)(C)C [ATAZANAVIR]
[1]
  pEC50: 8.49
[2]
  pEC50: 7.24
[7]
  Ratio EC50: 8.4
[8]
  Ratio EC50: 8.8
[3]
  pEC50: 7.22
[4]
  pEC50: 8.16
[9]
  Ratio EC50: 0.5
[10]
  selectivity ratio: > 2000
[5]
  CC50: > 9800 nM
[6]
  pEC50: 7.88

## CNc1nc2ccc(S(=O)(=O)N(CC(C)C)C[C@@H](O)[C@H](Cc3ccccc3)NC(=O)O[C@H]3CO[C@H]4OC[C@H](OCc5cccc(F)c5)[C@H]43)cc2o1
[1]
  pEC50: 8.77
[2]
  pEC50: 9.10
[7]
  Ratio EC50: 1.2
[8]
  Ratio EC50: 1.3
[3]
  pEC50: 9.10
[4]
  pEC50: 9.22
[9]
  Ratio EC50: 2.7
[10]
  selectivity ratio: > 2000
[5]
  CC50: > 9800 nM
[6]
  pEC50: 8.43

## CNc1nc2ccc(S(=O)(=O)N(CC(C)C)C[C@@H](O)[C@H](Cc3ccccc3)NC(=O)O[C@H]3CO[C@H]4OC[C@H](OCOC)[C@H]43)cc2o1
[1]
  pEC50: 7.95
[2]
  pEC50: 8.30
[7]
  Ratio EC50: 1.2
[8]
  Ratio EC50: 0.7
[3]
  pEC50: 8.72
[4]
  pEC50: 8.47
[9]
  Ratio EC50: 2.4
[10]
  selectivity ratio: > 2000
[5]
  CC50: > 9800 nM
[6]
  pEC50: 8.15

## COCCO[C@H]1CO[C@@H]2OC[C@H](OC(=O)N[C@@H](Cc3ccccc3)[C@H](O)CN(CC(C)C)S(=O)(=O)c3ccc(N)cc3)[C@@H]21
[1]
  pEC50: 7.15
[2]
  pEC50: 7.92
[7]
  Ratio EC50: 0.8
[8]
  Ratio EC50: 0.4
[3]
  pEC50: 8.17
[4]
  pEC50: 7.81
Protease
  pIC50: 8.60
[9]
  Ratio EC50: 4.6
[10]
  selectivity ratio: > 2000
[5]
  CC50: > 9800 nM
[6]
  pEC50: 7.43

## CNc1nc2ccc(S(=O)(=O)N(CC(C)C)C[C@@H](O)[C@H](Cc3ccccc3)NC(=O)O[C@H]3CO[C@H]4OC[C@H](OCc5ccc(F)cc5F)[C@H]43)cc2o1
[1]
  pEC50: 8.64
[2]
  pEC50: 8.96
[7]
  Ratio EC50: 2
[8]
  Ratio EC50: 1.3
[3]
  pEC50: 9.15
[4]
  pEC50: 9.22
[9]
  Ratio EC50: 4.1
[10]
  selectivity ratio: > 2000
[5]
  CC50: > 9800 nM
[6]
  pEC50: 8.27

## CC(C)CN(C[C@@H](O)[C@H](Cc1ccccc1)NC(=O)O[C@H]1CO[C@H]2OC[C@H](Oc3ccccc3)[C@H]21)S(=O)(=O)c1ccc(N)cc1
[1]
  pEC50: 6.60
[2]
  pEC50: 7.49
[7]
  Ratio EC50: 3.7
[8]
  Ratio EC50: 0.7
[3]
  pEC50: 8.19
[4]
  pEC50: 8.05
[9]
  Ratio EC50: 28
[10]
  selectivity ratio: > 2000
[5]
  CC50: > 9800 nM
[6]
  pEC50: 7.33

## CNc1nc2ccc(S(=O)(=O)N(CC(C)C)C[C@@H](O)[C@H](Cc3ccccc3)NC(=O)O[C@H]3CO[C@H]4OC[C@H](OCc5ccccc5)[C@H]43)cc2o1
[1]
  pEC50: 8.47
[2]
  pEC50: 8.77
[7]
  Ratio EC50: 2.2
[8]
  Ratio EC50: 1.3
[3]
  pEC50: 9.00
[4]
  pEC50: 9.10
[9]
  Ratio EC50: 4.5
[10]
  selectivity ratio: > 2000
[5]
  CC50: > 9800 nM
[6]
  pEC50: 8.43

From ChEMBL document CHEMBL2040835, “Disubstituted Bis-THF Moieties as New P2 Ligands in Nonpeptidal HIV-1 Protease Inhibitors” (ACS Med Chem Lett, 2011)
